From ChEMBL document CHEMBL3108710, “Discovery of a novel class of dimeric Smac mimetics as potent IAP antagonists resulting in a clinical candidate for the treatment of cancer (AZD5582)” (J Med Chem, 2013)
Calls of active or inactive are those of the source. The rule behind the calls is not given here.

Columns and labels:
[1] = Apparent permeability from apical to basolateral side in human Caco2 cells; assay type: ADME, cell-based; settings: Caco-2
[2] = Aqueous equilibrium solubility of compound in phosphate buffer at pH 7.4 after 24 hrs by HPLC-UV analysis; assay type: physicochemical
MDA-MB-231 [3] = assay: Antiproliferative activity against human MDA-MB-231 cells assessed as growth inhibition after 48 hrs by Alamar Blue assay; assay type: functional; settings: MDA-MB-231, 48 h
[4] = molecular target: T1, Baculoviral IAP repeat-containing protein 2 (Homo sapiens, UniProt Q13490); assay: Binding affinity to cIAP1 in human MDA-MB-231 cells assessed as induction of protein degradation after 1 hr by ELISA; assay type: cell-based
T1 sequence (Q13490 whole entry): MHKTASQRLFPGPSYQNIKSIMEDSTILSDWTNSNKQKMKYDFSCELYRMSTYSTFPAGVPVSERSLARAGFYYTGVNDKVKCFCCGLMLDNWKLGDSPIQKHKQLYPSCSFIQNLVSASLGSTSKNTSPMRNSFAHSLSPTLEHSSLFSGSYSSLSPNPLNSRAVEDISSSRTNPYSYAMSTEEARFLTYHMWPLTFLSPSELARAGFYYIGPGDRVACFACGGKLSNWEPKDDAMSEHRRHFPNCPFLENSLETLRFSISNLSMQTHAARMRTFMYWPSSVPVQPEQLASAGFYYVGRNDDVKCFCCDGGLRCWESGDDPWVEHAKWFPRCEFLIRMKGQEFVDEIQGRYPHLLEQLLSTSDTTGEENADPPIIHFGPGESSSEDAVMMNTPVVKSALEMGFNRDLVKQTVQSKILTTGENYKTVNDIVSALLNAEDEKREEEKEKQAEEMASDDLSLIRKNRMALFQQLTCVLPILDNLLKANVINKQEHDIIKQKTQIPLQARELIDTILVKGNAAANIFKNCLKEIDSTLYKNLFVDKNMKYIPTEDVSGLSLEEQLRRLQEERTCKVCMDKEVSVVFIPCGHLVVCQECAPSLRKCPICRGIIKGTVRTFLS

[5] = AUC in Han Wistar rat at 1 mg/kg, iv by LC-MS/MS analysis; assay type: ADME, organism-based; set-up: dose 1 mg/kg, route intravenous; settings: plasma
Outline: (§1)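 Rat PK after a single intravenous bolus. Parameters derived from plasma levels: total plasma clearance, steady-state volume of distribution, half-life and AUC.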

[6] = Elimination half life in Han Wistar rat at 1 mg/kg, iv by LC-MS/MS analysis; assay type: ADME, organism-based; set-up: dose 1 mg/kg, route intravenous; settings: in vivo, read-out: beta t1/2 (converted); outline: as §1
[7] = Volume of distribution at steady state in Han Wistar rat at 1 mg/kg, iv by LC-MS/MS analysis; assay type: ADME, organism-based; set-up: dose 1 mg/kg, route intravenous; settings: in vivo, read-out: Vdss; outline: as §1
[8] = Total plasma clearance in Han Wistar rat at 1 mg/kg, iv by LC-MS/MS analysis; assay type: ADME, organism-based; set-up: dose 1 mg/kg, route intravenous; outline: as §1
[9] = Chemical stability of the compound assessed as amide hydrolysis at pH >8; assay type: physicochemical
[10] = Chemical stability of the compound assessed as amide hydrolysis at pH 1; assay type: physicochemical; settings: buffer
[11] = Photostability of the compound; assay type: physicochemical
[12] = Hydrolytic stability of the compound at pH 4 to 6; assay type: physicochemical; settings: buffer
[13] = molecular target: T2, E3 ubiquitin-protein ligase XIAP (Homo sapiens, UniProt P98170); assay: Displacement of AbuRPFK-5FAM from GST-tagged XIAP BIR2 domain ([…] to P260) (unknown origin) after 20 mins by fluorescence polarization assay
T2 sequence (P98170 whole entry, the tested form may be a part): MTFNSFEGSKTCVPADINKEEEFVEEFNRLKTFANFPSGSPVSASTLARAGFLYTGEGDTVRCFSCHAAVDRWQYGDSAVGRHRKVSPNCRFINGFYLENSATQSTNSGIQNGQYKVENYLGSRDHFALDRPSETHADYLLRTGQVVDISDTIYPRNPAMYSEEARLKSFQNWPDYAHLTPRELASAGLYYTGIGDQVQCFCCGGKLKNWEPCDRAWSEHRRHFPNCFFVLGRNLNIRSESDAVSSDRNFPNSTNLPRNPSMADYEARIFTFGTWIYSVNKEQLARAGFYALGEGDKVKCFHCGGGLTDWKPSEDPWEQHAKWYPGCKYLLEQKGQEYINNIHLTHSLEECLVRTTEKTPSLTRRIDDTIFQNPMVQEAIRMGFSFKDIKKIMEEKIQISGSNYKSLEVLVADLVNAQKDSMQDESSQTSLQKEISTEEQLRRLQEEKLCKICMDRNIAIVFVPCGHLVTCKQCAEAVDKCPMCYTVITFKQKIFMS
Outline: (§2)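 Competitive fluorescence polarization binding assay. Measures displacement of a 5-carboxyfluorescein-tagged synthetic peptide from the AVPI groove of the isolated BIR domain.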

[14] = molecular target: T3, Baculoviral IAP repeat-containing protein 3 (Homo sapiens, UniProt Q13489); assay: Displacement of AbuRPFK-5FAM from GST-tagged cIAP2 BIR3 domain (I235 to A336) (unknown origin) after 20 mins by fluorescence polarization assay; outline: as §2
T3 sequence (Q13489 whole entry, the tested form may be a part): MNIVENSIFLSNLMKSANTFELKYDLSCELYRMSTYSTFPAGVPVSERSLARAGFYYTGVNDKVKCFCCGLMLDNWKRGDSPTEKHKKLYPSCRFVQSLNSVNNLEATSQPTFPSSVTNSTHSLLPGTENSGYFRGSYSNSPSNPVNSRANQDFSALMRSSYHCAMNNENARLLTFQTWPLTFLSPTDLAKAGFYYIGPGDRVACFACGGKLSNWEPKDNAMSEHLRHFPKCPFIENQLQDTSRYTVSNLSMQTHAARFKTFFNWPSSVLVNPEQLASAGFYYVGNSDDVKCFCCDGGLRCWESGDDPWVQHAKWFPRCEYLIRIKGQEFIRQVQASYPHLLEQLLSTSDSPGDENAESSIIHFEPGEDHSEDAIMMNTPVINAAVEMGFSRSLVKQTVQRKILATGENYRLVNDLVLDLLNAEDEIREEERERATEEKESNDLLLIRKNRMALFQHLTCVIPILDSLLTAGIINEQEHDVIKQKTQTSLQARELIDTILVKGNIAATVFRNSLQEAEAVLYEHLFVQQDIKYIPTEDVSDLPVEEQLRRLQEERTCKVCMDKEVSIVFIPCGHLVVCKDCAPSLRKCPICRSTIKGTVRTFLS

[15] = AUC in Han Wistar rat at 0.5 mg/kg, iv by LC-MS/MS analysis; assay type: ADME, organism-based; set-up: dose 0.5 mg/kg, route intravenous; settings: plasma; outline: as §1
[16] = Elimination half life in Han Wistar rat at 0.5 mg/kg, iv by LC-MS/MS analysis; assay type: ADME, organism-based; set-up: dose 0.5 mg/kg, route intravenous; settings: in vivo, read-out: beta t1/2 (converted); outline: as §1
[17] = Volume of distribution at steady state in Han Wistar rat at 0.5 mg/kg, iv by LC-MS/MS analysis; assay type: ADME, organism-based; set-up: dose 0.5 mg/kg, route intravenous; settings: in vivo, read-out: Vdss; outline: as §1
[18] = Total plasma clearance in Han Wistar rat at 0.5 mg/kg, iv by LC-MS/MS analysis; assay type: ADME, organism-based; set-up: dose 0.5 mg/kg, route intravenous; outline: as §1
[19] = molecular target: T2, E3 ubiquitin-protein ligase XIAP; assay: Displacement of AbuRPFK-5FAM from GST-tagged XIAP BIR3 domain (N252 to E350) (unknown origin) after 20 mins by fluorescence polarization assay; outline: as §2
[20] = molecular target: T1, Baculoviral IAP repeat-containing protein 2; assay: Displacement of AbuRPFK-5FAM from GST-tagged cIAP1 BIR3 domain (L250 to G350) (unknown origin) after 20 mins by fluorescence polarization assay; outline: as §2
[21] = Aqueous solubility of the compound at pH 4 to 6; assay type: physicochemical
BT-549 = assay: Growth inhibition of human BT549 cells; assay type: functional, cell-based
647-V = assay: Growth inhibition of human 647V cells; assay type: functional, cell-based
MIA PaCa-2 = assay: Growth inhibition of human MIAPaCa2 cells; assay type: functional, cell-based
Homo sapiens = species: Homo sapiens; assay: Growth inhibition of human 97-7 cells; assay type: functional
MDA-MB-231 [22] = assay: Antitumor activity against human MDA-MB-231 cells xenografted in CB17 SCID mouse assessed as tumor growth inhibition at 0.1 to 3 mg/kg, iv administered once a week for 2 weeks measured twice a week for 78 days; assay type: functional, organism-based
Outline: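 MDA-MB-231 tumors were implanted orthotopically in mice and grown to about 120 mm³ average. Vehicle or compound was then given intravenously once weekly for 2 weeks, at 0.1, 0.5 or 3.0 mg/kg. Tumor volume was measured twice weekly for 78 days and reported as geometric mean ± SE.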

Mus musculus [23] = assay: Induction of caspase-3 cleavage in tumor of CB17 SCID mouse xenografted with human MDA-MB-231 cells at 0.05 to 3 mg/kg, iv after 4 to 18 hrs by ELISA; assay type: functional, organism-based
Outline: (§3)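 Mice bearing MDA-MB-231 xenografts received a single intravenous dose. Intratumoral cIAP1 protein and cleaved caspase-3 levels were measured at 4, 6 and 18 h postdose.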

Mus musculus [24] = assay: Induction of cIAP1 degradation in tumor of CB17 SCID mouse xenografted with human MDA-MB-231 cells at 0.05 to 3 mg/kg, iv up to 18 hrs by ELISA; assay type: functional, organism-based; outline: as §3
MDA-MB-231 [25] = assay: Induction of apoptosis in human MDA-MB-231 cells assessed as cell death at 0.5 to 1.5 nM preincubated for 1 to 3 hrs followed by compound-washout measured after 72 hrs by MTS assay; assay type: functional, cell-based
Outline: (§4)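 MDA-MB-231 cells were exposed to increasing compound concentrations for 1 or 3 h, rinsed, then given drug-free medium. Active caspase-3 per well was read at 24 h total. Survival was measured by MTS at 72 h total; 0% survival means complete cell death.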

MDA-MB-231 [26] = assay: Induction of apoptosis in human MDA-MB-231 cells assessed as caspase-3 cleavage at 0.5 to 1.5 nM preincubated for 1 to 3 hrs followed by compound-washout measured after 24 hrs by luciferase reporter gene assay; assay type: functional, cell-based; outline: as §4
[27] = molecular target: T2, E3 ubiquitin-protein ligase XIAP; assay: Inhibition of XIAP-caspase-9 interaction in human MDA-MB-231 cells at 1 uM after 4 hrs by immunoprecipitation assay; assay type: cell-based
Outline: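 MDA-MB-231 cells were left untreated or exposed to 1 μM compound for 4 h. Caspase-9 was immunoprecipitated from the lysates, and caspase-9–XIAP complexes were detected by blotting.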

[28] = molecular target: T2, E3 ubiquitin-protein ligase XIAP; assay: Binding affinity to XIAP in human MDA-MB-231 cells assessed as effect on protein level at 0.1 to 100 nM after 4 hrs by Western blotting analysis; assay type: cell-based
Outline: (§5)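 MDA-MB-231 cells were treated with a range of compound concentrations. IAP protein levels were assessed by western blot: cIAP2 after 1 h, XIAP after 4 h.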

[29] = molecular target: T3, Baculoviral IAP repeat-containing protein 3; assay: Binding affinity to cIAP2 in human MDA-MB-231 cells assessed as induction of protein degradation at 0.03 to 1 nM after 1 hr by Western blotting analysis; assay type: cell-based; outline: as §5
[30] = molecular target: T1, Baculoviral IAP repeat-containing protein 2; assay: Binding affinity to cIAP1 in human MDA-MB-231 cells assessed as induction of protein degradation after 1 hr by Western blotting analysis; assay type: cell-based
[31] = AUC in Han Wistar rat at 0.8 mg/kg, iv by LC-MS/MS analysis; assay type: ADME, organism-based; set-up: dose 0.8 mg/kg, route intravenous; settings: plasma; outline: as §1
[32] = Elimination half life in Han Wistar rat at 0.8 mg/kg, iv by LC-MS/MS analysis; assay type: ADME, organism-based; set-up: dose 0.8 mg/kg, route intravenous; settings: in vivo, read-out: beta t1/2 (converted); outline: as §1
[33] = Volume of distribution at steady state in Han Wistar rat at 0.8 mg/kg, iv by LC-MS/MS analysis; assay type: ADME, organism-based; set-up: dose 0.8 mg/kg, route intravenous; settings: in vivo, read-out: Vdss; outline: as §1
[34] = Total plasma clearance in Han Wistar rat at 0.8 mg/kg, iv by LC-MS/MS analysis; assay type: ADME, organism-based; set-up: dose 0.8 mg/kg, route intravenous; outline: as §1

Structure (SMILES): CN[C@@H](C)C(=O)N[C@H](C(=O)N1CCC[C@H]1C(=O)N[C@H]1c2ccccc2C[C@H]1OCC#CC#CCO[C@@H]1Cc2ccccc2[C@@H]1NC(=O)[C@@H]1CCCN1C(=O)[C@@H](NC(=O)[C@H](C)NC)C(C)(C)C)C(C)(C)C
- Papp A→B [1]: < 0.1 ×10⁻⁶ cm/s
- solubility thermodynamic at 24 h [2]: > 1000 µM
- GI50 (MDA-MB-231 [3]): < 2.4 nM
- EC50 [4]: 0.4 nM

Structure (SMILES): CN[C@@H](C)C(=O)N[C@H](C(=O)N1CCC[C@H]1C(=O)N[C@H]1c2ccccc2C[C@H]1OCCOCCO[C@@H]1Cc2ccccc2[C@@H]1NC(=O)[C@@H]1CCCN1C(=O)[C@@H](NC(=O)[C@H](C)NC)C1CCCCC1)C1CCCCC1
- AUC [5]: 206 ng·h/mL
- half-life [6]: 1.2 h
- Vd [7]: 1.9 L/kg
- clearance [8]: 80 mL/min/kg
- GI50 (MDA-MB-231 [3]): < 0.1 nM
- EC50 [4]: 0.6 nM

Structure (SMILES): CN[C@@H](C)C(=O)N[C@H](C(=O)N1CCC[C@H]1C(=O)N[C@H]1c2ccccc2C[C@H]1OCC#CC#CCO[C@@H]1Cc2ccccc2[C@@H]1NC(=O)[C@@H]1CCCN1C(=O)[C@@H](NC(=O)[C@H](C)NC)C1CCCCC1)C1CCCCC1 [listing 1 of 2 here]
- Stability [9]: Unstable
- Stability [10]: Unstable
- Stability [11]: Stable
- Stability [12]: Stable
- IC50 [13]: 21 nM
- IC50 [14]: 21 nM
- AUC [15]: 166 ng·h/mL
- half-life [16]: 0.5 h
- Vd [17]: 0.8 L/kg
- clearance [18]: 50 mL/min/kg
- Papp A→B [1]: < 0.1 ×10⁻⁶ cm/s
- GI50 (MDA-MB-231 [3]): < 0.06 nM
- EC50 [4]: 0.1 nM
- IC50 [19]: 15 nM
- IC50 [20]: 15 nM

Structure (SMILES): CN[C@@H](C)C(=O)N[C@H](C(=O)N1CCC[C@H]1C(=O)N[C@H]1c2ccccc2C[C@H]1NC(=O)c1ccc(C(=O)N[C@@H]2Cc3ccccc3[C@@H]2NC(=O)[C@@H]2CCCN2C(=O)[C@@H](NC(=O)[C@H](C)NC)C2CCCCC2)cc1)C1CCCCC1
- AUC [15]: 230 ng·h/mL
- half-life [16]: 6.6 h
- Vd [17]: 1.4 L/kg
- clearance [18]: 37 mL/min/kg
- GI50 (MDA-MB-231 [3]): 6 nM
- EC50 [4]: 124 nM
- inhibition [20]: Active

Structure (SMILES): CN[C@@H](C)C(=O)N[C@H](C(=O)N1CCC[C@H]1C(=O)N[C@H]1c2ccccc2C[C@H]1OCC#CC#CCO[C@@H]1Cc2ccccc2[C@@H]1NC(=O)[C@@H]1CCCN1C(=O)[C@@H](NC(=O)[C@H](C)NC)C1CCCCC1)C1CCCCC1.Cl.Cl
- solubility [21]: > 7000 µg/mL

Structure (SMILES): CN[C@@H](C)C(=O)N[C@H](C(=O)N1CCC[C@H]1C(=O)N[C@H]1c2ccccc2C[C@H]1OCC#CC#CCO[C@@H]1Cc2ccccc2[C@@H]1NC(=O)[C@@H]1CCCN1C(=O)[C@@H](NC(=O)[C@H](C)NC)C1CCCCC1)C1CCCCC1 [listing 2 of 2 here]
- growth inhibition (GI) (BT-549): Active
- growth inhibition (GI) (647-V): Active
- growth inhibition (GI) (MIA PaCa-2): Active
- growth inhibition (GI) (Homo sapiens): Active
- TGI (MDA-MB-231 [22]): Active
- Activity (Mus musculus [23]): Active
- Activity (Mus musculus [24]): Active
- Activity (MDA-MB-231 [25]): Active
- Activity (MDA-MB-231 [26]): Active
- inhibition [27]: Active
- Activity [28]: inactive
- Activity [29]: Active
- Activity [30]: Dose-dependent effect

Structure (SMILES): CN[C@@H](C)C(=O)N[C@H](C(=O)N1CCC[C@H]1C(=O)N[C@H]1c2ccccc2C[C@H]1OCCCCCCO[C@@H]1Cc2ccccc2[C@@H]1NC(=O)[C@@H]1CCCN1C(=O)[C@@H](NC(=O)[C@H](C)NC)C1CCCCC1)C1CCCCC1
- AUC [31]: 262 ng·h/mL
- half-life [32]: 3.6 h
- Vd [33]: 1.4 L/kg
- clearance [34]: 45 mL/min/kg
- GI50 (MDA-MB-231 [3]): < 0.1 nM
- EC50 [4]: 0.1 nM
